ChEMBL document CHEMBL3244340, “Antineoplastic agents. 1. Synthesis and antineoplastic activities of chloroethyl- and methylnitrosourea analogues of thymidine” (J Med Chem, 1978)

Columns and labels:
[1] = Carbamoylating activity of the compound at 5 umol by liquid scintillation spectrometry in presence of [14C]-lysine relative to 1,3-bis-(2-chloroethyl)-1-nitrosourea; format: physicochemical
[2] = test system: L1210; experiment: Cytotoxicity against mouse L1210 cells after 72 hrs by coulter counter analysis; format: functional; settings: L1210, 72 h, read-out: ED50 (the source's name)
In short: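 Murine L1210 leukemia cells grown in suspension in Fischer's medium with 10% horse serum, 37 °C. Cells exposed to nitrosoureas for 72 h, then counted by Coulter counter, two independent samples in duplicate per concentration. ED50 (concentration inhibiting growth by 50%) estimated from dose-response curves pooled from at least three separate experiments.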

[3] = Alkylating activity of the compound relative to 1,3-bis-(2-chloroethyl)-1-nitrosourea; format: physicochemical

| SMILES | fold change (FC) [1] | EC50 [2] [µM] | fold change (FC) [3] |
| --- | --- | --- | --- |
| Cc1cn([C@H]2C[C@H](O)[C@@H](CNC(=O)N(CCCl)N=O)O2)c(=O)[nH]c1=O | 1.6 | 6.6 | 0.47 |
| Cc1cn([C@H]2C[C@H](NC(=O)N(C)N=O)[C@@H](CO)O2)c(=O)[nH]c1=O | 0.9 | 1 | 0.05 |
| Cc1cn([C@H]2C[C@H](NC(=O)N(CCCl)N=O)[C@@H](CO)O2)c(=O)[nH]c1=O | 0.9 | 1.5 | 2.1 |
| O=NN(CCCl)C(=O)NCCCl [CARMUSTINE] |  | 4 |  |
| Cc1cn([C@H]2C[C@H](O)[C@@H](CNC(=O)N(C)N=O)O2)c(=O)[nH]c1=O | 1 | 95 | 0.05 |
| Cc1cn([C@H]2C[C@H](O)[C@@H](CN(N=O)C(=O)NCCCl)O2)c(=O)[nH]c1=O | 1.6 | 4.2 | 0.06 |
